The source made the active and inactive calls.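 How the source made its calls, unless noted: active means viability at or under a set limit in both replicates, limit being median viability minus 3 SD (cut at about 48% in these data, passing the limit was not always enough); inconclusive means at or under the limit in just one replicate; inactive means at or above the limit in both replicates.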
How the values were obtained:
[1] = Her2 expression decrease, cell viability multiplex – SKBR3 breast tumor cells, AlphaScreen, ATP viability, primary screen (AID 461;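 active means Her2 level under about 52% in both replicate screens, with viability over 70% of control, limit read from the data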;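 on Her2 level: lower value means less Her2 protein in the cells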;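 on viability: percent of carrier control wells set as 100% viability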); settings: SKBR3 Her2 protein level, 18-24 h, measured here: SKBR3 viability, ATP luminescence, at 10 µM
[2] = biological target: Receptor tyrosine-protein kinase erbB-2 (Homo sapiens) (UniProt P04626); assay: as above; settings: 18-24 h, at 10 µM, stronger effect = lower value
[3] = reduced viability of SK-BR-3 breast cancer cells – cell-based, 24 h, human, pilot screen (AID 572;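 active means viability at or below 10% of carrier control in both of two separate runs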;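 further: compound exposure lasted between 18 and 24 h rather than exactly 24 h; 100% = carrier-treated control wells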); settings: SK-BR-3 viability, CellTiter-Glo luminescence, at 10 µM, stronger effect = lower value
[4] = HUVEC growth inhibition – cell-based, human, primary screen (AID 575;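 active means viability at or below 30% in both replicate assays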;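 further: 100% = median of untreated cell wells with 0.1% DMSO on each plate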); settings: HUVEC proliferation, CellTiter-Glo luminescence, 72 h; at 10 µM; stronger effect = lower value
Outline: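 Material: primary human umbilical vein endothelial cells / Schedule: 72 h exposure, 37 °C, 5% CO2, 30 min RT equilibration / Signal: ATP-based CellTiter-Glo luminescent read / Read-out basis: percent of median DMSO-control luminescence / Control set: 32 DMSO-only cell-control wells (high), 32 MePR drug-control wells (low) per plate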

[5] = H69AR cell proliferation blockers – human, duplicate replicates, primary screen (AID 580); settings: H69AR lung tumor cells viability, ATP luminescence, 72 h; at 10 µM; stronger effect = lower value;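 further: 100% = mean luminescence of untreated wells and 0% = no signal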
[6] = MRP1 drug-resistance reversers in H69AR cells – cell-based, doxorubicin co-treatment, pilot screen (AID 601;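 active means viability loss from added drug above about 55%, and viability with drug at most 40%, in both replicates, limit read from the data, passing the limit was not always enough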); settings: CellTiter-Glo, 72 h, at 10 µM; for differential viability (reversal): stronger effect = higher value
[7] = yeast transport mutant growth inhibition pilot in 384-well plates, post-Golgi transport modulator project (AID 636; in the data active means inhibition above about 31%); settings: absorbance 615 nm, about 18 h, stronger effect = higher value
[8] = growth suppression of yeast trafficking mutant, preliminary HTS, modulators of trafficking downstream of Golgi apparatus project, 1536-format plate, OD 615 nm (AID 637; in the data active means inhibition above about 30%); settings: yeast transport mutant growth, absorbance 615 nm, 18 h; stronger effect = higher value
[9] = H69AR cells + 2 uM doxorubicin, measured here: viability with 2 uM doxorubicin, stronger effect = lower value
[10] = H69AR cells, compound alone cytotoxicity

Chain of Receptor tyrosine-protein kinase erbB-2 (Homo sapiens) (P04626 whole entry, looked up): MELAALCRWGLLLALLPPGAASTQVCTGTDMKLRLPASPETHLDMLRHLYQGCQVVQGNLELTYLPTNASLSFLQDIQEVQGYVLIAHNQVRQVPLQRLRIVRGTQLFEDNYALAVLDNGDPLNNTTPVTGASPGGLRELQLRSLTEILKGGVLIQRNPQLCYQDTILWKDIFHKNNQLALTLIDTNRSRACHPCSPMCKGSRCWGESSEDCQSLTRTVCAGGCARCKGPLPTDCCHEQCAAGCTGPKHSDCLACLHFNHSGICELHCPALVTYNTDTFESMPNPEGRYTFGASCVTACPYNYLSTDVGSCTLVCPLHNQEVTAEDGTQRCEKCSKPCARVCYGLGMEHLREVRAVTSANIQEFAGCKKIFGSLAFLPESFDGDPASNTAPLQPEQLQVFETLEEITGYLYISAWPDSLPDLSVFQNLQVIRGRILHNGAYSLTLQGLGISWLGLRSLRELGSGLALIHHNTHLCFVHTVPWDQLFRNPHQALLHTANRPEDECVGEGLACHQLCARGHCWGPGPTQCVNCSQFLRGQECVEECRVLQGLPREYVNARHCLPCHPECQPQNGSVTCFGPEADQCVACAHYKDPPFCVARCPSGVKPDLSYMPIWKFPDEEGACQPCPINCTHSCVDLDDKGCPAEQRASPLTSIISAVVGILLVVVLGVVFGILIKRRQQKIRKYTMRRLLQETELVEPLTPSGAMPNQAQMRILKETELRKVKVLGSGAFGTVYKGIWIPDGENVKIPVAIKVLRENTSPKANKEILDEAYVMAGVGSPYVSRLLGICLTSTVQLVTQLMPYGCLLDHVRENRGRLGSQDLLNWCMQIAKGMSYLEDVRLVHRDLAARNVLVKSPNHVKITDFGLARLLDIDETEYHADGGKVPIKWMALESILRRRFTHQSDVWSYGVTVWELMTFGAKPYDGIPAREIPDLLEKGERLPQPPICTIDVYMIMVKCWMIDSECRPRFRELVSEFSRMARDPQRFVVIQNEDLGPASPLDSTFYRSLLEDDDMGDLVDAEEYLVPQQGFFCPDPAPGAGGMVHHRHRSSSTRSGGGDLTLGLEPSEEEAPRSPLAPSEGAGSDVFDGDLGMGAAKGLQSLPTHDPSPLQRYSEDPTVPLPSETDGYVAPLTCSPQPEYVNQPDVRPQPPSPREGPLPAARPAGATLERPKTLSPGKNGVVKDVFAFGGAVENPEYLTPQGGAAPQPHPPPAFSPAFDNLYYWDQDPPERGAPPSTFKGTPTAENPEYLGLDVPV

Structure (SMILES)	viability [1] [%]	Her2 level [2]	viability [3]	viability [4]	viability [5]	differential viability (reversal) ([6]; H69AR cells + 2 uM doxorubicin)	viability [6, 9] [%]	viability [6, 10] [%]	inhibition [7]	inhibition [8]
COC(=O)C(NC(C)=O)(Nc1nc2ccc(S(C)(=O)=O)cc2s1)C(F)(F)F (stereo not given)	96.5	87.5% (inactive)	96.5% (inactive)	93.8% (inactive)	102% (inactive)	1.18% (inactive)	101	102	-2.11% (inactive)	-1.27% (inactive)
Cc1cc(C)nc(N2CCC(C(=O)NC3CCCCCC3)CC2)n1	92.5	99% (inactive)	92.5% (inactive)	111% (inactive)	96.1% (inactive)	1.6% (inactive)	94.5	96.1	-4.8% (inactive)	1.13% (inactive)
CCCCP(=O)(CCCC)Cc1ccccc1O	99.5	104% (inactive)	99.5% (inactive)	103% (inactive)	97.1% (inactive)	7.29% (inactive)	89.8	97.1	-5.32% (inactive)	-6.07% (inactive)
COC(=O)c1cc(Br)c(=O)n(CCC2=CCCCC2)c1	81.5	99.5% (inactive)	81.5% (inactive)	92.5% (inactive)	89.9% (inactive)	1.54% (inactive)	88.4	89.9	-0.27% (inactive)	6.89% (inactive)
Cc1cc(C(=O)COC(=O)C2COc3ccccc3O2)c(C)n1CC1CCCO1 (stereo not given)	82	100% (inactive)	82% (inactive)	99.4% (inactive)	94% (inactive)	0.315% (inactive)	93.6	94	-0.38% (inactive)	-4.5% (inactive)
CCN(Cc1cc2ccccc2[nH]c1=O)S(=O)(=O)c1ccccc1	110	112% (inactive)	110% (inactive)	98.4% (inactive)	87.1% (inactive)	-12.7% (inactive)	99.8	87.1	-4.59% (inactive)	-2.38% (inactive)
CCNC(=O)CC1C(=O)N(c2ccc(F)cc2)C(=O)N1CCC(C)C (stereo not given)	103	80.5% (inactive)	103% (inactive)	98.4% (inactive)	92.9% (inactive)	8.4% (inactive)	84.5	92.9	0.66% (inactive)	-3.64% (inactive)
O=C(Cn1nnc(-c2cc(Cl)ccc2-n2cnnn2)n1)N1CCCc2ccccc21	116	99.5% (inactive)	116% (inactive)	95.7% (inactive)	96.4% (inactive)	9.45% (inactive)	87	96.4	-2.47% (inactive)	10.8% (inactive)
CCCCc1nc(NCCNC(=O)c2ccco2)c(C#N)c2c1CSC(C)(C)C2	84.5	100% (inactive)	84.5% (inactive)	78.7% (inactive)	86.7% (inactive)	15.8% (inactive)	70.9	86.7	-5.2% (inactive)	-7.38% (inactive)
Cc1nc2cc(-n3ccc(=O)cc3)ccc2n1-c1ccccc1	102	93% (inactive)	102% (inactive)	79.7% (inactive)	90.5% (inactive)	13.4% (inactive)	77.1	90.5	-2.93% (inactive)	-3.49% (inactive)
CC(C)(O)C1=NOC(c2ccccc2)C1 (stereo not given)	98	108% (inactive)	98% (inactive)	76.2% (inactive)	71.1% (inactive)	-14.7% (inactive)	85.8	71.1	-2.57% (inactive)	1.31% (inactive)
Cc1cc(=O)n2[nH]c(COc3ccccc3)nc2n1	101	105% (inactive)	101% (inactive)	94.1% (inactive)	108% (inactive)	14% (inactive)	94	108	-5.33% (inactive)	-6.13% (inactive)
CCCc1nnc2n1N=C(c1ccc(OC)c(OC)c1)CS2	85	80% (inactive)	85% (inactive)	68.7% (inactive)	69.9% (inactive)	3.1% (inactive)	66.8	69.9	-5.33% (inactive)	2.62% (inactive)
Cc1nc2ccccc2cc1C(=O)NCc1ccco1	130	90% (inactive)	130% (inactive)	91.3% (inactive)	93.3% (inactive)	8.23% (inactive)	85.1	93.3	-4.93% (inactive)	7.42% (inactive)
CCOC(=O)CSc1nc2ccccc2c(=O)n1CCN1CCOCC1	92.5	87.5% (inactive)	92.5% (inactive)	87.6% (inactive)	95.4% (inactive)	11% (inactive)	84.4	95.4	0% (inactive)	-6.19% (inactive)
O=C(Cn1cnc2c(cnn2-c2ccc(F)cc2)c1=O)N1CCCc2ccccc21	112	86.5% (inactive)	112% (inactive)	85.6% (inactive)	94.4% (inactive)	-7.36% (inactive)	102	94.4	-4.67% (inactive)	-2.79% (inactive)

Structure (SMILES)	viability [1] [%]	Her2 level [2]	viability [3]	viability [4]	viability [5]	differential viability (reversal) ([6]; H69AR cells + 2 uM doxorubicin)	viability [6, 9] [%]	viability [6, 10] [%]	inhibition [7]	inhibition [8]
CCOC(=O)CN1CC23C=CC(O2)C(C(=O)Nc2ccc(OC)cc2OC)C3C1=O (stereo not given)	99	99% (inactive)	99% (inactive)	93.7% (inactive)	98.9% (inactive)	5.06% (inactive)	93.9	98.9	-0.77% (inactive)	1.83% (inactive)
COc1ccc(NC(=O)C(C)Oc2ccc(/C(C)=N\O)cc2)cc1 (stereo not given)	122	92% (inactive)	122% (inactive)	91.9% (inactive)	90.4% (inactive)	7.12% (inactive)	83.3	90.4	-7.33% (inactive)	-0.32% (inactive)
CC(=O)c1c(C)[nH]c(C(=O)N2CCN(C(=O)c3ccco3)CC2)c1C	85	102% (inactive)	85% (inactive)	94.5% (inactive)	99.1% (inactive)	0.42% (inactive)	98.7	99.1	-2.3% (inactive)	-0.49% (inactive)
O=C1NC(Cc2c[nH]c3ccccc23)C(=O)N1CCOc1ccccc1 (stereo not given)	79.5	89% (inactive)	79.5% (inactive)	73.2% (inactive)	94.4% (inactive)	0.2% (inactive)	94.2	94.4	-2.76% (inactive)	-1.83% (inactive)
CCOC(=O)c1cccc(NC(=O)CSc2nnc(-c3cccnc3)n2CC)c1	88.5	95% (inactive)	88.5% (inactive)	101% (inactive)	109% (inactive)	13.3% (inactive)	95.2	109	-4.67% (inactive)	0% (inactive)
CCCOC(=O)C1[C@H]2C(=O)N(CCCOC)C[C@]23C=C[C@H]1O3 (stereo not given in full)	92.5	85% (inactive)	92.5% (inactive)	98.5% (inactive)	98.3% (inactive)	-1.98% (inactive)	100	98.3	-5.06% (inactive)	-3.17% (inactive)
Cc1noc(C)c1CSc1nnc2n(-c3ccccc3)c(=O)c3ccccc3n12	72.5	75.5% (inactive)	72.5% (inactive)	105% (inactive)	81.7% (inactive)	-18.9% (inactive)	101	81.7	2.31% (inactive)	-5.83% (inactive)
Cc1ccc(-n2ncc3c(=O)[nH]c(SCC(=O)N4CCN(c5ccccc5)CC4)nc32)cc1	86	77% (inactive)	86% (inactive)	92.2% (inactive)	76.3% (inactive)	4.85% (inactive)	71.5	76.3	-5.79% (inactive)	-1.17% (inactive)
CN=Cc1cc(-c2ccccc2)sc1O	82	102% (inactive)	82% (inactive)	102% (inactive)	90% (inactive)	13% (inactive)	77	90	0.41% (inactive)	32.7% (active)
Cc1c(C(=O)OCC(C)(C)CN(C)C)oc2ccccc12	122	95% (inactive)	122% (inactive)	101% (inactive)	92.4% (inactive)	8.07% (inactive)	84.3	92.4	-6.8% (inactive)	-4.6% (inactive)
COc1cc2c(=O)n(Cc3ccccc3)c(=O)n(CC(=O)NCc3ccco3)c2cc1OC	126	83% (inactive)	126% (inactive)	95.4% (inactive)	86.2% (inactive)	-0.76% (inactive)	87	86.2	-8% (inactive)	-3.65% (inactive)
Cc1cc(NC(=O)CCOc2ccccc2)no1	85.5	96.5% (inactive)	85.5% (inactive)	87% (inactive)	88.6% (inactive)	2.89% (inactive)	85.7	88.6	-2.34% (inactive)	1% (inactive)
CCOC(=O)c1sc(N2C(=O)C(O)=C(C(=O)c3ccco3)C2c2ccccc2)nc1C (stereo not given)	101	83.5% (inactive)	101% (inactive)	77.4% (inactive)	84.2% (inactive)	1.33% (inactive)	82.9	84.2	-4.93% (inactive)	0.98% (inactive)
O=C(CN1C(=O)c2cccc3cccc1c23)NCC1CCCO1 (stereo not given)	104	116% (inactive)	104% (inactive)	98.8% (inactive)	96.5% (inactive)	1.85% (inactive)	94.7	96.5	1.05% (inactive)	1.97% (inactive)
N#Cc1c(N)n(CCNC(=O)c2cccs2)c2nc3ccccc3nc12	82.5	84.5% (inactive)	82.5% (inactive)	97.9% (inactive)	90.9% (inactive)	-7.67% (inactive)	98.5	90.9	-5.6% (inactive)	-0.16% (inactive)

Reference: PubChem BioAssay
